Assay results: ChEMBL document CHEMBL4689842, “EUbOPEN Chemogenomics Library wave 1” (2021)
Several values for one entry are separate records, joined by “and”; a condition that tells them apart may be missing. Identical values can stand only once.

Tested on: Fibroblast
Assay: Multiplex assay against human fibroblast
Assay type: toxicity, cell-based
Method in brief: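 Tubulin, mitochondrial-mass and membrane-permeability phenotypes are per cents of healthy-nucleus cells. Cells were gated by CellPathfinder machine learning into Hoechst high-intensity objects or normal cells, normal cells into healthy, pyknosed or fragmented nuclei, and pyknosed cells into mitotic or apoptotic. Before that, live cells stained at seeding with Hoechst33342, BioTracker Green Microtubule Cytoskeleton Dye, MitoTracker Red and Annexin V Alexa Fluor 680 were imaged on a CQ1 microscope at 37°C and 5% CO2 after compound addition.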

[1] = 12 h, 1 µM, compound concentration 1 uM, replicate 1
[2] = 12 h, 1 µM, compound concentration 1 uM, replicate 2
[3] = 12 h, 10 µM, compound concentration 10 uM, replicate 1
[4] = 12 h, 10 µM, compound concentration 10 uM, replicate 2
[5] = 24 h, 1 µM, compound concentration 1 uM, replicate 1
[6] = 24 h, 1 µM, compound concentration 1 uM, replicate 2
[7] = 24 h, 10 µM, compound concentration 10 uM, replicate 1
[8] = 24 h, 10 µM, compound concentration 10 uM, replicate 2

## C=CCn1c(=O)c2cnc(Nc3ccc(N4CCN(C)CC4)cc3)nc2n1-c1cccc(C(C)(C)O)n1 [ADAVOSERTIB]
[1]
  Population Apoptotic (%): 69%
  Population Fragmented Nuclei (%): 28%
  Population Healthy Nuclei (%): 62%
  Population Hoechst High Intensity Objects (%): 15%
  Population Membrane Permeable-Phenotype (%): 7%
  Population Mitochondria Different-Phenotype (%): 4%
  Population Mitotic Cells (%): 30%
  Population Normal (%): 84%
  Population Pyknosed Nuclei (%): 8%
  Population Tubulin-Different-Phenotype (%): 6%
  Total Cell Count: 178
[2]
  Population Apoptotic (%): 50%
  Population Fragmented Nuclei (%): 48%
  Population Healthy Nuclei (%): 37%
  Population Hoechst High Intensity Objects (%): 35%
  Population Membrane Permeable-Phenotype (%): 9%
  Population Mitochondria Different-Phenotype (%): 19%
  Population Mitotic Cells (%): 50%
  Population Normal (%): 64%
  Population Pyknosed Nuclei (%): 14%
  Population Tubulin-Different-Phenotype (%): 19%
  Total Cell Count: 87
[3]
  Population Apoptotic (%): 44%
  Population Fragmented Nuclei (%): 29%
  Population Healthy Nuclei (%): 46%
  Population Hoechst High Intensity Objects (%): 14%
  Population Membrane Permeable-Phenotype (%): 8%
  Population Mitochondria Different-Phenotype (%): 5%
  Population Mitotic Cells (%): 55%
  Population Normal (%): 85%
  Population Pyknosed Nuclei (%): 24%
  Population Tubulin-Different-Phenotype (%): 23%
  Total Cell Count: 218
[4]
  Population Apoptotic (%): 75%
  Population Fragmented Nuclei (%): 55%
  Population Healthy Nuclei (%): 36%
  Population Hoechst High Intensity Objects (%): 41%
  Population Membrane Permeable-Phenotype (%): 17%
  Population Mitochondria Different-Phenotype (%): 23%
  Population Mitotic Cells (%): 25%
  Population Normal (%): 58%
  Population Pyknosed Nuclei (%): 8%
  Population Tubulin-Different-Phenotype (%): 35%
  Total Cell Count: 81
[5]
  Population Apoptotic (%): 83%
  Population Fragmented Nuclei (%): 27%
  Population Healthy Nuclei (%): 60%
  Population Hoechst High Intensity Objects (%): 18%
  Population Membrane Permeable-Phenotype (%): 6%
  Population Mitochondria Different-Phenotype (%): 9%
  Population Mitotic Cells (%): 16%
  Population Normal (%): 81%
  Population Pyknosed Nuclei (%): 11%
  Population Tubulin-Different-Phenotype (%): 7%
  Total Cell Count: 187
[6]
  Population Apoptotic (%): 25%
  Population Fragmented Nuclei (%): 51%
  Population Healthy Nuclei (%): 41%
  Population Hoechst High Intensity Objects (%): 29%
  Population Membrane Permeable-Phenotype (%): 4%
  Population Mitochondria Different-Phenotype (%): 8%
  Population Mitotic Cells (%): 75%
  Population Normal (%): 70%
  Population Pyknosed Nuclei (%): 6%
  Population Tubulin-Different-Phenotype (%): 12%
  Total Cell Count: 82
[7]
  Population Apoptotic (%): 56%
  Population Fragmented Nuclei (%): 30%
  Population Healthy Nuclei (%): 47%
  Population Hoechst High Intensity Objects (%): 20%
  Population Membrane Permeable-Phenotype (%): 4%
  Population Mitochondria Different-Phenotype (%): 10%
  Population Mitotic Cells (%): 43%
  Population Normal (%): 79%
  Population Pyknosed Nuclei (%): 21%
  Population Tubulin-Different-Phenotype (%): 21%
  Total Cell Count: 241
[8]
  Population Apoptotic (%): 100%
  Population Fragmented Nuclei (%): 61%
  Population Healthy Nuclei (%): 35%
  Population Hoechst High Intensity Objects (%): 29%
  Population Membrane Permeable-Phenotype (%): 9%
  Population Mitochondria Different-Phenotype (%): 9%
  Population Mitotic Cells (%): 0%
  Population Normal (%): 70%
  Population Pyknosed Nuclei (%): 3%
  Population Tubulin-Different-Phenotype (%): 28%
  Total Cell Count: 84

## C[C@H]1Oc2cc(cnc2N)-c2c(nn(C)c2C#N)CN(C)C(=O)c2ccc(F)cc21 [LORLATINIB]
[1]
  Population Apoptotic (%): 60% and 68%
  Population Fragmented Nuclei (%): 26% and 17%
  Population Healthy Nuclei (%): 55% and 68%
  Population Hoechst High Intensity Objects (%): 19% and 8%
  Population Membrane Permeable-Phenotype (%): 20% and 11%
  Population Mitochondria Different-Phenotype (%): 7% and 4%
  Population Mitotic Cells (%): 40% and 31%
  Population Normal (%): 80% and 91%
  Population Pyknosed Nuclei (%): 17% and 14%
  Total Cell Count: 210 and 172
[2]
  Population Apoptotic (%): 42% and 64%
  Population Fragmented Nuclei (%): 63% and 54%
  Population Healthy Nuclei (%): 25% and 15%
  Population Hoechst High Intensity Objects (%): 34% and 31%
  Population Membrane Permeable-Phenotype (%): 33% and 28%
  Population Mitotic Cells (%): 57% and 35%
  Population Normal (%): 65% and 68%
  Population Pyknosed Nuclei (%): 11% and 30%
  Population Tubulin-Different-Phenotype (%): 40% and 57%
  Total Cell Count: 91 and 67
[5]
  Population Apoptotic (%): 55% and 64%
  Population Fragmented Nuclei (%): 22% and 24%
  Population Healthy Nuclei (%): 56% and 66%
  Population Hoechst High Intensity Objects (%): 14% and 12%
  Population Membrane Permeable-Phenotype (%): 15% and 6%
  Population Mitotic Cells (%): 44% and 35%
  Population Normal (%): 85% and 87%
  Population Pyknosed Nuclei (%): 21%
  Total Cell Count: 201 and 190
[6]
  Population Apoptotic (%): 57% and 40%
  Population Fragmented Nuclei (%): 55% and 65%
  Population Hoechst High Intensity Objects (%): 36% and 33%
  Population Membrane Permeable-Phenotype (%): 33% and 20%
  Population Mitochondria Different-Phenotype (%): 0% and 13%
  Population Mitotic Cells (%): 42% and 60%
  Population Normal (%): 63% and 66%
  Population Tubulin-Different-Phenotype (%): 33% and 26%
  Total Cell Count: 60 and 87
